Tests used:
Mus musculus [1] = experiment: In vivo antitumor activity against murine pancreatic adenocarcinoma and measured as number of deaths on a schedule of 1-6 days and at a total dose of 162 mg/kg; type: ADME, organism-based; design: dose 162 mg/kg
How it was run: (§1)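 Mice bearing drug-sensitive murine pancreatic adenocarcinoma Panc-03 were dosed on the listed days at the listed total doses. Dosing solutions were made in water from stock solutions and injected within 20 min. Chlorohydrin solutions were acidified with 0.05% citric acid. Tolerance was recorded as body weight loss and number of deaths.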

Mus musculus [2] = experiment: Ratio of the median tumor weight in the treatment group over the median tumor weight in the control group on a schedule of 1-6 days and at a total dose of 72 mg/kg; type: functional
How it was run: (§2)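 Panc-03 murine pancreatic adenocarcinoma in mice, with injectable solutions prepared in water from stock and given within 20 min; chlorohydrins were acidified with 0.05% citric acid. %T/C is median tumor weight of the treated group over that of the control group × 100, calculated when control median tumor weight reaches 1 g. T/C ≤ 42% is taken as significant activity.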

Mus musculus [3] = experiment: In vivo antitumor activity against murine pancreatic adenocarcinoma and measured as % weight loss on a schedule of 1-6 days and at a total dose of 162 mg/kg; type: functional; how it was run: as §1
CCRF-CEM = experiment: In vitro growth inhibitory activity in the human CCRF-CEM leukemia cell line.; type: functional, cell-based
How it was run: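 CCRF-CEM human leukemia cells in log phase, 4.8 × 10⁴ cells per 2 mL well. Medium was RPMI-1640 with 10% dialyzed FBS and 25 mM HEPES. Compounds were serially diluted 1:3 in DMSO and added to duplicate wells, with DMSO-only controls, at 0.5% final DMSO. Cells were exposed 72 h at 37 °C in humidified 5% CO₂, then counted. IC50 in nM.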

Mus musculus [4] = experiment: In vivo antitumor activity against murine pancreatic adenocarcinoma and measured as number of deaths on a schedule of 1-6 days and at a total dose of 72 mg/kg; type: ADME, organism-based; design: dose 72 mg/kg; how it was run: as §1
Mus musculus [5] = experiment: Ratio of the median tumor weight in the treatment group over the median tumor weight in the control group on a schedule of 1-6 days and at a total dose of 162 mg/kg; type: functional; how it was run: as §2
Mus musculus [6] = experiment: In vivo antitumor activity against murine pancreatic adenocarcinoma and measured as % weight loss on a schedule of 1-6 days and at a total dose of 72 mg/kg; type: functional; how it was run: as §1
Mus musculus [7] = experiment: In vivo antitumor activity against murine pancreatic adenocarcinoma and measured as % weight loss on a schedule of 5-10 day and at a total dose of 210 mg/kg; type: functional; how it was run: as §1
Mus musculus [8] = experiment: Ratio of the median tumor weight in the treatment group over the median tumor weight in the control group on a schedule of 5-10 day and at a total dose of 210 mg/kg; type: functional; how it was run: as §2
Mus musculus [9] = experiment: In vivo antitumor activity against murine pancreatic adenocarcinoma and measured as number of deaths on a schedule of 5-10 day and at a total dose of 270 mg/kg; type: ADME, organism-based; design: dose 270 mg/kg; how it was run: as §1
Mus musculus [10] = experiment: In vivo antitumor activity against murine pancreatic adenocarcinoma and measured as % weight loss on a schedule of 5-10 day and at a total dose of 402 mg/kg; type: functional; how it was run: as §1
Mus musculus [11] = experiment: Ratio of the median tumor weight in the treatment group over the median tumor weight in the control group on a schedule of 5-10 day and at a total dose of 270 mg/kg; type: functional
How it was run: (§3)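 Murine pancreatic adenocarcinoma Panc-03 tumors in mice. T/C is the median tumor weight of the treated group over that of controls, ×100, taken when control median tumor weight reaches 1 g. T/C ≤42% counts as significant antitumor activity. Dosing solutions were prepared aqueous from stock solutions and injected within 20 min.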

Mus musculus [12] = experiment: In vivo antitumor activity against murine pancreatic adenocarcinoma and measured as % weight loss on a schedule of 5-10 day and at a total dose of 270 mg/kg; type: functional; how it was run: as §1
Mus musculus [13] = experiment: In vivo antitumor activity against murine pancreatic adenocarcinoma and measured as number of deaths on a schedule of 5-10 day and at a total dose of 210 mg/kg; type: ADME, organism-based; design: dose 210 mg/kg; how it was run: as §1
Mus musculus [14] = experiment: In vivo antitumor activity against murine pancreatic adenocarcinoma and measured as number of deaths on a schedule of 5-10 day and at a total dose of 402 mg/kg; type: ADME, organism-based; design: dose 402 mg/kg; how it was run: as §1
Mus musculus [15] = experiment: Ratio of the median tumor weight in the treatment group over the median tumor weight in the control group on a schedule of 5-10 day and at a total dose of 402 mg/kg; type: functional; how it was run: as §3
Mus musculus [16] = experiment: In vivo antitumor activity against murine pancreatic adenocarcinoma and measured as % weight loss on a schedule of 3-9 days and at a total dose of 42 mg/kg; type: functional; how it was run: as §1
Mus musculus [17] = experiment: In vivo antitumor activity against murine pancreatic adenocarcinoma and measured as % weight loss on a schedule of 3-10 days and at a total dose of 32 mg/kg; type: functional; how it was run: as §1
Mus musculus [18] = experiment: Ratio of the median tumor weight in the treatment group over the median tumor weight in the control group on a schedule of 3-9 days and at a total dose of 42 mg/kg; type: functional; how it was run: as §2
Mus musculus [19] = experiment: In vivo antitumor activity against murine pancreatic adenocarcinoma and measured as number of deaths on a schedule of 3-10 days and at a total dose of 32 mg/kg; type: ADME, organism-based; design: dose 32 mg/kg; how it was run: as §1
Mus musculus [20] = experiment: In vivo antitumor activity against murine pancreatic adenocarcinoma and measured as number of deaths on a schedule of 3-9 days and at a total dose of 42 mg/kg; type: ADME, organism-based; design: dose 42 mg/kg; how it was run: as §1
Mus musculus [21] = experiment: Ratio of the median tumor weight in the treatment group over the median tumor weight in the control group on a schedule of 3-10 days and at a total dose of 32 mg/kg; type: functional; how it was run: as §2
Mus musculus [22] = experiment: In vivo antitumor activity against murine pancreatic adenocarcinoma and measured as % weight loss on a schedule of 3 days and at a total dose of 2 mg/kg; type: functional; how it was run: as §1
Mus musculus [23] = experiment: Ratio of the median tumor weight in the treatment group over the median tumor weight in the control group on a schedule of 3,5 days and at a total dose of 1.6 mg/kg; type: functional; how it was run: as §2
Mus musculus [24] = experiment: In vivo antitumor activity against murine pancreatic adenocarcinoma and measured as number of deaths on a schedule of 3 days and at a total dose of 2 mg/kg; type: ADME, organism-based; design: dose 2 mg/kg; details: 72 h; how it was run: as §1
Mus musculus [25] = experiment: In vivo antitumor activity against murine pancreatic adenocarcinoma and measured as % weight loss on a schedule of 3,5 days and at a total dose of 1.6 mg/kg; type: functional; how it was run: as §1
Mus musculus [26] = experiment: In vivo antitumor activity against murine pancreatic adenocarcinoma and measured as number of deaths on a schedule of 3,5 days and at a total dose of 1.6 mg/kg; type: ADME, organism-based; design: dose 1.6 mg/kg; details: 120 h; how it was run: as §1
Mus musculus [27] = experiment: Ratio of the median tumor weight in the treatment group over the median tumor weight in the control group on a schedule of 3 days and at a total dose of 2 mg/kg; type: functional; how it was run: as §2
Mus musculus [28] = experiment: Ratio of the median tumor weight in the treatment group over the median tumor weight in the control group on a schedule of 3,5 days and at a total dose of 1 mg/kg; type: functional; how it was run: as §2
Mus musculus [29] = experiment: In vivo antitumor activity against murine pancreatic adenocarcinoma and measured as % weight loss on a schedule of 3,5 days and at a total dose of 1 mg/kg; type: functional; how it was run: as §1
Mus musculus [30] = experiment: In vivo antitumor activity against murine pancreatic adenocarcinoma and measured as number of deaths on a schedule of 3,5 days and at a total dose of 1 mg/kg; type: ADME, organism-based; design: dose 1 mg/kg; details: 120 h; how it was run: as §1
Mus musculus [31] = experiment: Ratio of the median tumor weight in the treatment group over the median tumor weight in the control group on a schedule of 3,5,7 days and at a total dose of 18 mg/kg; type: functional
How it was run: (§4)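 Mice bearing the drug-sensitive murine pancreatic adenocarcinoma Panc-03. Dosing solutions were made in water from stock solutions and injected within 20 min of preparation; chlorohydrins were acidified with 0.05% citric acid. T/C (%) = median tumor weight of the treated group ÷ median tumor weight of controls × 100, calculated when control median tumor weight reached 1 g.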

Mus musculus [32] = experiment: Ratio of the median tumor weight in the treatment group over the median tumor weight in the control group on a schedule of 3,5,7 days and at a total dose of 36 mg/kg; type: functional; how it was run: as §4
Mus musculus [33] = experiment: In vivo antitumor activity against murine pancreatic adenocarcinoma and measured as % weight loss 3,5,7 days and at a total dose of 9 mg/kg; type: functional
How it was run: (§5)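 Body weight loss was tracked in mice implanted with the Panc-03 murine pancreatic adenocarcinoma. Injections were given within 20 min of aqueous preparation from stock solutions, with chlorohydrins acidified using 0.05% citric acid.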

Mus musculus [34] = experiment: In vivo antitumor activity against murine pancreatic adenocarcinoma and measured as number of deaths on a schedule of 3,5,7 days and at a total dose of 18 mg/kg; type: ADME, organism-based; design: dose 18 mg/kg; details: 168 h; how it was run: as §1
Mus musculus [35] = experiment: In vivo antitumor activity against murine pancreatic adenocarcinoma and measured as number of deaths on a schedule of 3,5,7 days and at a total dose of 9 mg/kg; type: ADME, organism-based; design: dose 9 mg/kg; details: 168 h; how it was run: as §1
Mus musculus [36] = experiment: In vivo antitumor activity against murine pancreatic adenocarcinoma and measured as % weight loss on a schedule of 3,5,7 days and at a total dose of 18 mg/kg; type: functional; how it was run: as §5
Mus musculus [37] = experiment: Ratio of the median tumor weight in the treatment group over the median tumor weight in the control group on a schedule of 3,5,7 days and at a total dose of 9 mg/kg; type: functional; how it was run: as §4
Mus musculus [38] = experiment: In vivo antitumor activity against murine pancreatic adenocarcinoma and measured as % weight loss on a schedule of 3,5,7 days and at a total dose of 36 mg/kg; type: functional; how it was run: as §5
Mus musculus [39] = experiment: In vivo antitumor activity against murine pancreatic adenocarcinoma and measured as number of deaths on a schedule of 3,5,7 days and at a total dose of 36 mg/kg; type: ADME, organism-based; design: dose 36 mg/kg; details: 168 h; how it was run: as §1

COc1ccc(C[C@H]2NC(=O)/C=C/C[C@@H]([C@H](C)[C@@H](O)[C@@H](Cl)c3cccc(C)c3)OC(=O)[C@H](CC(C)C)OC(=O)C(C)(C)CNC2=O)cc1Cl
Death (Mus musculus [1]): 0 | T/C (Mus musculus [2]): 46% | Weight loss (Mus musculus [3]): 7% | IC50 (CCRF-CEM): 0.3 nM | Death (Mus musculus [4]): 0 | T/C (Mus musculus [5]): 0% | Weight loss (Mus musculus [6]): 12%

COc1ccc(C[C@H]2NC(=O)/C=C/C[C@@H]([C@H](C)[C@@H](O)[C@@H](Cl)c3ccccc3)OC(=O)[C@H](CC(C)C)OC(=O)C(C)(C)CNC2=O)cc1Cl
Weight loss (Mus musculus [7]): -5% | T/C (Mus musculus [8]): 0% | Death (Mus musculus [9]): 0 | Weight loss (Mus musculus [10]): -6% | T/C (Mus musculus [11]): 0% | Weight loss (Mus musculus [12]): -5% | Death (Mus musculus [13]): 0 | Death (Mus musculus [14]): 0 | T/C (Mus musculus [15]): 0%

COc1ccc(C[C@H]2NC(=O)/C=C/C[C@@H]([C@H](C)[C@H]3O[C@@H]3c3ccccc3)OC(=O)[C@H](CC(C)C)OC(=O)C(C)(C)CNC2=O)cc1Cl [CRYPTOPHYCIN 52]
Weight loss (Mus musculus [16]): -9.6% | Weight loss (Mus musculus [17]): 1.6% | T/C (Mus musculus [18]): 1% | Death (Mus musculus [19]): 0 | IC50 (CCRF-CEM): 0.022 nM | Death (Mus musculus [20]): 3 | T/C (Mus musculus [21]): 3%

COc1ccc(C[C@H]2NC(=O)/C=C/C[C@@H]([C@H](C)[C@@H](O)[C@@H](Cl)c3ccc(CN4CCNCC4)cc3)OC(=O)[C@H](CC(C)C)OC(=O)C(C)(C)CNC2=O)cc1Cl.Cl.Cl
Weight loss (Mus musculus [22]): -26% | T/C (Mus musculus [23]): 0% | Death (Mus musculus [24]): 2 | Weight loss (Mus musculus [25]): -16% | Death (Mus musculus [26]): 0 | IC50 (CCRF-CEM): 0.021 nM | T/C (Mus musculus [27]): 8% | T/C (Mus musculus [28]): 33% | Weight loss (Mus musculus [29]): -3% | Death (Mus musculus [30]): 0

COc1ccc(C[C@H]2NC(=O)/C=C/C[C@@H]([C@H](C)[C@@H](O)[C@@H](Cl)c3ccc(COC(=O)CN)cc3)OC(=O)[C@H](CC(C)C)OC(=O)C(C)(C)CNC2=O)cc1Cl.Cl
T/C (Mus musculus [31]): 0% | T/C (Mus musculus [32]): 0% | Weight loss (Mus musculus [33]): -2% | Death (Mus musculus [34]): 0 | Death (Mus musculus [35]): 0 | IC50 (CCRF-CEM): 0.013 nM | Weight loss (Mus musculus [36]): -4% | T/C (Mus musculus [37]): 0% | Weight loss (Mus musculus [38]): -20% | Death (Mus musculus [39]): 3

— ChEMBL document CHEMBL1145831 (J Med Chem, 2003)
